As usually defined, the IC50 is the concentration that inhibits the measured activity by half. Broadly, the logP is the decadic logarithm of the partition coefficient of the neutral form, usually between octanol and water. Low readings indicate a more hydrophilic compound, high ones a more lipophilic compound.

One data set addresses Integrin alpha-4/beta-1 (Homo sapiens, UniProt P05556+P13612). The data set can be described thus: Inhibition of integrin alpha4beta1 receptor-mediated human Molt-4 cell adhesion to CS1 peptide. Type of data set: cell-based.
A short description of data set [1]: Partition coefficient, log P of the compound. Type of data set: physicochemical. The settings on record: octanol/water. The method, boiled down:
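logP extrapolated from reverse-phase HPLC retention time converted to capacity factor k, against a standard calibration curve built from compounds of known logP.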

Integrin alpha-4/beta-1, sequence (P05556 whole entry): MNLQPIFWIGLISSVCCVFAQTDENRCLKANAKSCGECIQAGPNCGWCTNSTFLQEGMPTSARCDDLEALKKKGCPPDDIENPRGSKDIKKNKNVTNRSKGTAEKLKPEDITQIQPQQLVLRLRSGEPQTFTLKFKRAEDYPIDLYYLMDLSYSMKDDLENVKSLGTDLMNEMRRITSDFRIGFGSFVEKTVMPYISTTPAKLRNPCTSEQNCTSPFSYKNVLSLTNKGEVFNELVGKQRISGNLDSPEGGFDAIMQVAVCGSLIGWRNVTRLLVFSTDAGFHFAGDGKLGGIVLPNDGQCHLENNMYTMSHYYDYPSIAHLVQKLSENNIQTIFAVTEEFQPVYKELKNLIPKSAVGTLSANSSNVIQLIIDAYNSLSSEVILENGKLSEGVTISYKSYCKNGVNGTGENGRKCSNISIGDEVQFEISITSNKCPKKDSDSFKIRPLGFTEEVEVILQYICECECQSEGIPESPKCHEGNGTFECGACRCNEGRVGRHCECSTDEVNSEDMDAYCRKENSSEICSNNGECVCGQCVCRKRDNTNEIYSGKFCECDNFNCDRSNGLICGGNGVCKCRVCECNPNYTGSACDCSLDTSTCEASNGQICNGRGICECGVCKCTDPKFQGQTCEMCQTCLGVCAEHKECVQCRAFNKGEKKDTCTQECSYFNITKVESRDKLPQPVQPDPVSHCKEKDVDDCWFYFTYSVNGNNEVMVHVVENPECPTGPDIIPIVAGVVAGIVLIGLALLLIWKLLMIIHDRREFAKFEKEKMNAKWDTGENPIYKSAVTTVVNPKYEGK
Integrin alpha-4/beta-1, sequence (P13612 whole entry): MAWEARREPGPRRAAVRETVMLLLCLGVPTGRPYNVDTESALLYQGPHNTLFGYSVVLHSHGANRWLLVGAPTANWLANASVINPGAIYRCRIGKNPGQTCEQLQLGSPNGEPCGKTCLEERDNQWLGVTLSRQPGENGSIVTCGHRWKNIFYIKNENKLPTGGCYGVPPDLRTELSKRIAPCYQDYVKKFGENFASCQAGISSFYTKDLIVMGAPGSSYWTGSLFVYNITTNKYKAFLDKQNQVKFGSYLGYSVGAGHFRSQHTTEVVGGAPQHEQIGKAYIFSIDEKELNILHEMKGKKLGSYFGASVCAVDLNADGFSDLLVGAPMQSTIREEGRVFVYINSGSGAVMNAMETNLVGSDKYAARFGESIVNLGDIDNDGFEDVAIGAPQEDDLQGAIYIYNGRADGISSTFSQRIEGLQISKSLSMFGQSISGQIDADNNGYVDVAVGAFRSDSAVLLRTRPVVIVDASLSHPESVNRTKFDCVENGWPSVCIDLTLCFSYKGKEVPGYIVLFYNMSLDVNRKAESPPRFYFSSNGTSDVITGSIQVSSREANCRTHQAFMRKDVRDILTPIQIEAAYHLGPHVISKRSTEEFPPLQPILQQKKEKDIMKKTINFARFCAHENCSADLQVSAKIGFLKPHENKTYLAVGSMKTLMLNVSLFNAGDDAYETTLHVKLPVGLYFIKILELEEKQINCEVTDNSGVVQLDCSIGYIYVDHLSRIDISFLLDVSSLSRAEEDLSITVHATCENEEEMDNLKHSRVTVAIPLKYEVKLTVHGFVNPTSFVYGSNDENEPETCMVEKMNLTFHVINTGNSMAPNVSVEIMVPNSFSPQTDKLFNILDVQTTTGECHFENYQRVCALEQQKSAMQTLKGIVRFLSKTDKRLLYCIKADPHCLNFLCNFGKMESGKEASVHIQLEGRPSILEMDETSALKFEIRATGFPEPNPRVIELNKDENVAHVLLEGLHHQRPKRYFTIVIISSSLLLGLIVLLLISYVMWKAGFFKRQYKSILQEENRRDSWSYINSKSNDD

Take `NC(=O)C1(NC(=O)[C@@H](CCCC(=O)O)NC(=O)[C@@H](CCCCNC(=O)/C=C/c2cccnc2)NC(=O)CCc2ccc(Nc3nc4ccccc4[nH]3)cc2)CCCCC1`: on Integrin alpha-4/beta-1, half-maximal inhibition (IC50) required 344 nM. This molecule yielded a logP in data set [1] of 2.8.

The molecule `CC(C(=O)N[C@H](CCCCNC(=O)/C=C/c1cccnc1)C(=O)N[C@H](CCCC(=O)O)C(=O)NC1(C(N)=O)CCCCC1)c1ccc(Nc2nc3ccccc3[nH]2)cc1` (stereo partly specified) registered an IC50 at Integrin alpha-4/beta-1 of 444 nM. In data set [1], this molecule had a logP of 2.63.

As for `NC(=O)C1(NC(=O)[C@@H](CCCC(=O)O)NC(=O)[C@@H](CCCCNC(=O)/C=C/c2cccnc2)NC(=O)Cc2ccc(Nc3nc4ccccc4[nH]3)cc2)CCCCC1`, 0.305 nM corresponded to half-maximal inhibition on Integrin alpha-4/beta-1 (IC50). The logP in data set [1] was found to be 2.23.

On to `NC(=O)C1(NC(=O)[C@@H](CCCC(=O)O)NC(=O)[C@@H](CCCCNC(=O)/C=C/c2cccnc2)NC(=O)Cc2ccc(Nc3nc4cc(Br)ccc4[nH]3)cc2)CCCCC1`, for which the IC50 at Integrin alpha-4/beta-1 was 340 nM. The molecule further returned a logP in data set [1] of 1.96.

With `Cc1cccc2[nH]c(Nc3ccc(C(=O)N[C@H](CCCCNC(=O)/C=C/c4cccnc4)C(=O)N[C@H](CCCC(=O)O)C(=O)NC4(C(N)=O)CCCCC4)cc3)nc12`, on Integrin alpha-4/beta-1, the IC50 turned out to be 655 nM. Moreover, the logP in data set [1] turned out to be 1.86.

Molecule `NC(=O)C1(NC(=O)[C@@H](CCCC(=O)O)NC(=O)[C@@H](CCCCNC(=O)/C=C/c2cccnc2)NC(=O)c2ccc(Nc3nc4ccccc4[nH]3)cc2)CCCCC1` registered an IC50 against Integrin alpha-4/beta-1 of 420 nM. The same molecule displayed a logP in data set [1] of 1.83.

On Integrin alpha-4/beta-1, `Cc1cccc2[nH]c(Nc3ccc(CC(=O)N[C@H](CCCCNC(=O)/C=C/c4cccnc4)C(=O)N[C@H](CCCC(=O)O)C(=O)NC4(C(N)=O)CCCCC4)cc3)nc12` showed an IC50 of 27.5 nM. This molecule displayed a logP in data set [1] of 2.58.

For `NC(=O)C1(NC(=O)[C@@H](CCCC(=O)O)NC(=O)[C@@H](CCCCNC(=O)/C=C/c2cccnc2)NC(=O)c2cccc(Nc3nc4ccccc4[nH]3)c2)CCCCC1`, on Integrin alpha-4/beta-1, the midpoint of inhibition, the IC50, lay at 186 nM. Besides, the logP in data set [1] was 2.12.

Values taken from ChEMBL document CHEMBL1138247 (J Med Chem, 2007).
